Data from ChEMBL document CHEMBL4041491, “Imidazo[1,2-a]pyrazin-8-amine core for the design of new adenosine receptor antagonists: Structural exploration to target the A3 and A2A subtypes” (Eur J Med Chem, 2017).

Tests used:
[1] = molecular target: T1, Adenosine receptor A1 (Homo sapiens) (UniProt P30542); experiment: Displacement of [3H]DPCPX from human adenosine A1 receptor expressed in CHO cell membranes at 1 uM after 120 mins by scintillation counting method relative to control
T1 sequence (whole entry): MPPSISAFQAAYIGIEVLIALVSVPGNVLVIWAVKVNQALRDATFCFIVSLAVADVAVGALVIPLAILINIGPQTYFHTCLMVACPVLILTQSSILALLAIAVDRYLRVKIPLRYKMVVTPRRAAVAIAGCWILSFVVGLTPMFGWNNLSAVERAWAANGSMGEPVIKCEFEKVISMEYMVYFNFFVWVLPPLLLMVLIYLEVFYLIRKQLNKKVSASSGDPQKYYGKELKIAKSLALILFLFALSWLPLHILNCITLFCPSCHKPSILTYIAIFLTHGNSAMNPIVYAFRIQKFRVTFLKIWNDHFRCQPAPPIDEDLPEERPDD
In short: (§1)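 hA1 CHO membranes (50 µg protein) with 1 nM [3H]DPCPX in 50 mM Tris HCl pH 7.4, 120 min at 25 °C. Six to eight antagonist concentrations, or 1 µM for percent inhibition. Nonspecific binding with 1 µM DPCPX. Ki via Cheng–Prusoff, four assays in duplicate, means ± SEM.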

[2] = molecular target: T2, Adenosine receptor A2a (Homo sapiens, UniProt P29274); experiment: Displacement of [3H]ZM241385 from human adenosine A2A receptor expressed in CHO cell membranes at 1 uM after 60 mins by scintillation counting method relative to control
T2 sequence (P29274 whole entry): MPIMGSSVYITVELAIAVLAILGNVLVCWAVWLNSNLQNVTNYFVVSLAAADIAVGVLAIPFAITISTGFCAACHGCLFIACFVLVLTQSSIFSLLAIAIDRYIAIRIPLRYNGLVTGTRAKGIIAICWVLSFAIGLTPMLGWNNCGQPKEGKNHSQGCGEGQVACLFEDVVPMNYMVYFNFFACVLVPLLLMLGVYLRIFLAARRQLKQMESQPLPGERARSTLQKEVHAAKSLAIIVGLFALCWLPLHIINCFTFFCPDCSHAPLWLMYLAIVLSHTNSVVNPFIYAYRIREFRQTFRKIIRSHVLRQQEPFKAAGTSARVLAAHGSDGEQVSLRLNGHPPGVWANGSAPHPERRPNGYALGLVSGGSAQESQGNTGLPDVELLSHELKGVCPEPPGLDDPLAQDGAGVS
In short: (§2)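 hA2A CHO membranes (50 µg protein) with 1 nM [3H]ZM241385 in 50 mM Tris HCl, 10 mM MgCl2, pH 7.4, 60 min at 4 °C. Six to eight antagonist concentrations, or 1 µM for percent inhibition. Nonspecific binding with 1 µM ZM241385. Ki via Cheng–Prusoff, four assays in duplicate, means ± SEM.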

[3] = molecular target: T3, Adenosine receptor A2b (Homo sapiens) (UniProt P29275); experiment: Antagonist activity at human A2B receptor expressed in CHO cells assessed as inhibition of NECA-stimulated cAMP production at 1 uM by [3H]cAMP competition binding based scintillation counting method relative to control; format: functional, cell-based
T3 sequence (whole entry): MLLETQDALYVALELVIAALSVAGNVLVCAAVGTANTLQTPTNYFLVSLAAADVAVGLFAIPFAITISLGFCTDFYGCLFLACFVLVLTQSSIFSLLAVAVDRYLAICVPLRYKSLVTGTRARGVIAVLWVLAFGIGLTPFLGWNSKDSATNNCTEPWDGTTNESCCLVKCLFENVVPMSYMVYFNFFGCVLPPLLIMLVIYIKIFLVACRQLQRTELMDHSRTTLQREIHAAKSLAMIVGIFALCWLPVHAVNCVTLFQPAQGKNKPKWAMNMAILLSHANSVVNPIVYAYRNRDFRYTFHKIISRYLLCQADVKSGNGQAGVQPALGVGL
In short: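 Transfected CHO cells (1 × 10^6/assay) in buffered saline pH 7.4 with adenosine deaminase 2 IU/ml and Ro 20-1724, preincubated 10 min at 37 °C. Test compound at 1 μM against 200 nM NECA-stimulated cAMP. TCA stop, ether extraction, cAMP measured by [3H]cAMP competition binding to bovine adrenal binding protein. Result given as percent inhibition.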

[4] = molecular target: T4, Adenosine receptor A3 (Homo sapiens, UniProt P0DMS8); experiment: Displacement of [125I]AB-MECA from human adenosine A3 receptor expressed in CHO cell membranes at 1 uM after 120 mins by scintillation counting method relative to control
T4 sequence (P0DMS8 whole entry, looked up): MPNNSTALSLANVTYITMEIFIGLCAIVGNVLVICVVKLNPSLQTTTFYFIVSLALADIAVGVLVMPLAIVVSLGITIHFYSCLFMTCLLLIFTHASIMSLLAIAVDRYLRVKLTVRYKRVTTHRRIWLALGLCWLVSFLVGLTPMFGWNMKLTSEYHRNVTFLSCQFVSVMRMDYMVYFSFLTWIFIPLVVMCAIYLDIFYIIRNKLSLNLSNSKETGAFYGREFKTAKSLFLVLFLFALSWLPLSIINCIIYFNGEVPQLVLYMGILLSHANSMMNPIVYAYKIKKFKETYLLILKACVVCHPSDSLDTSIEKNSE

[5] = molecular target: T4, Adenosine receptor A3; experiment: Displacement of [125I]AB-MECA from human adenosine A3 receptor expressed in CHO cell membranes after 120 mins by scintillation counting method
In short: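 hA3 CHO membranes (50 µg protein) with 0.5 nM [125I]AB-MECA in 50 mM Tris HCl, 10 mM MgCl2, 1 mM EDTA, pH 7.4, 120 min at 4 °C. Six to eight ligand concentrations, or 1 µM for percent inhibition. Nonspecific binding with 1 µM AB-MECA; GF/B filtration. Ki by Cheng–Prusoff, four assays in duplicate, means ± SEM.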

[6] = molecular target: T4, Adenosine receptor A3; experiment: Antagonist activity at human A3 receptor expressed in CHO cells assessed as inhibition of CI-IB-MECA-mediated inhibition of cAMP production by [3H]cAMP competition binding based scintillation counting method; format: cell-based
In short: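 hA3-transfected CHO cells (1 × 10^6/assay) in buffered saline pH 7.4 with adenosine deaminase and Ro 20-1724, preincubated 10 min at 37 °C. Antagonism of 100 nM Cl-IB-MECA inhibition of 1 µM forskolin-stimulated cAMP. cAMP measured by [3H]cAMP protein-binding assay. IC50 by sigmoid nonlinear regression, four independent experiments in triplicate, means ± SEM.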

[7] = molecular target: T5, Adenosine receptor A3 (Rattus norvegicus) (UniProt P28647); experiment: Displacement of [125I]AB-MECA from rat adenosine A3 receptor expressed in HEK293 cell membranes at 1 uM after 120 mins by scintillation counting method relative to control
T5 sequence (whole entry): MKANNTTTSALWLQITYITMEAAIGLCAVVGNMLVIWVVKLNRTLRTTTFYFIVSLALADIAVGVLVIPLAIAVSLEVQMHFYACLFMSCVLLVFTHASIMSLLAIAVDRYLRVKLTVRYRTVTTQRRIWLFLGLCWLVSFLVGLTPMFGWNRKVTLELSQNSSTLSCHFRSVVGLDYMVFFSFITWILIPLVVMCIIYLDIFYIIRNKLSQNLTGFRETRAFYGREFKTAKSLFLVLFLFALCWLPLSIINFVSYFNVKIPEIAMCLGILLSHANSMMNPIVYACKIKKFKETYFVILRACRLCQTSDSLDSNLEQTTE
In short: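 rA3 receptor in HEK293 membranes (10 μg protein), 0.5 nM [125I]AB-MECA, 50 mM Tris–HCl, 10 mM MgCl2, 1 mM EDTA, pH 7.4, 120 min at 25 °C. Nonspecific binding with 1 μM AB-MECA; filtration and scintillation counting. Percent inhibition of specific binding at 1 µM.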

[8] = molecular target: T6, Adenosine receptor A1 (Homo sapiens, UniProt P30542); experiment: Displacement of [3H]DPCPX from human adenosine A1 receptor expressed in CHO cell membranes after 120 mins by scintillation counting method; in short: as §1
T6 sequence (P30542 whole entry): T1 sequence (whole entry)

[9] = molecular target: T2, Adenosine receptor A2a; experiment: Displacement of [3H]ZM241385 from human adenosine A2A receptor expressed in CHO cell membranes after 60 mins by scintillation counting method; in short: as §2

| SMILES | inhibition [1] | inhibition [2] | inhibition [3] | inhibition [4] | Ki [5] | IC50 [6] | inhibition [7] | Ki [8] | Ki [9] |
| --- | --- | --- | --- | --- | --- | --- | --- | --- | --- |
| COc1ccc(-c2cn3cc(-c4ccccc4)nc3c(N)n2)cc1 | 20% | 23% | 16% | 23% |  |  |  |  |  |
| O=C(Nc1nc(-c2ccccc2)cn2cc(-c3ccccc3)nc12)c1cccs1 | 5% | 1% | 4% |  | 0.185 µM |  |  |  |  |
| Nc1nc(-c2ccc(OCc3ccccc3)cc2)cn2cc(-c3ccccc3)nc12 | 10% | 1% | 4% | 1% |  |  |  |  |  |
| O=C(c1ccccc1)N(C(=O)c1ccccc1)c1nccn2cc(-c3ccccc3)nc12 | 4% | 5% | 3% |  | 0.064 µM | 0.187 µM | 1% |  |  |
| O=C(Nc1nc(-c2ccccc2)cn2cc(-c3ccccc3)nc12)c1ccccc1 | 1% | 1% | 1% |  | 0.082 µM | 0.235 µM | 2% |  |  |
| O=C(Nc1nccn2cc(-c3ccccc3)nc12)C(c1ccccc1)c1ccccc1 | 32% | 1% | 25% |  | 0.245 µM |  |  |  |  |
| Nc1nc(-c2ccccc2)cn2cc(-c3ccco3)nc12 |  |  | 10% | 21% |  |  |  | 0.143 µM | 0.52 µM |
| Cc1ccc(C(=O)Nc2nccn3cc(-c4ccccc4)nc23)cc1 | 26% | 21% | 10% | 45% |  |  |  |  |  |
| O=C(c1ccc(F)cc1)N(C(=O)c1ccc(F)cc1)c1nc(-c2ccccc2)cn2cc(-c3ccccc3)nc12 | 1% | 1% | 3% | 31% |  |  |  |  |  |
| COc1ccc(-c2cn3cc(-c4ccccc4)nc(NC(=O)c4ccccc4)c3n2)cc1 | 3% | 1% | 1% |  | 0.312 µM |  |  |  |  |
| COc1ccc(C(=O)Nc2nccn3cc(-c4ccccc4)nc23)cc1 | 1% | 3% | 1% |  | 0.162 µM |  |  |  |  |
| COc1ccc(-c2cn3cc(-c4ccccc4)nc(N)c3n2)cc1 |  | 1% | 1% | 27% |  |  |  | 0.524 µM |  |
| COc1ccc(-c2cn3ccnc(N)c3n2)cc1 | 1% | 1% | 1% | 1% |  |  |  |  |  |
| O=C(Nc1nccn2cc(-c3ccco3)nc12)c1ccccc1 | 7% | 1% | 1% | 22% |  |  |  |  |  |
| Nc1nccn2cc(-c3ccccc3)nc12 | 30% | 13% | 30% | 12% |  |  |  |  |  |
| Nc1nc(-c2cccc(C(=O)O)c2)cn2cc(-c3ccccc3)nc12 | 7% | 9% | 3% | 1% |  |  |  |  |  |
| Nc1nc(-c2ccco2)cn2cc(-c3ccccc3)nc12 | 28% | 38% | 13% | 20% |  |  |  |  |  |

| SMILES | inhibition [1] | inhibition [2] | inhibition [3] | inhibition [4] | Ki [5] | IC50 [6] | inhibition [7] | Ki [8] | Ki [9] |
| --- | --- | --- | --- | --- | --- | --- | --- | --- | --- |
| O=C(Nc1ccccc1)Nc1nccn2cc(-c3ccccc3)nc12 | 1% | 1% | 1% | 6% |  |  |  |  |  |
| O=C(Cc1ccccc1)Nc1nccn2cc(-c3ccccc3)nc12 | 46% | 37% | 15% |  | 0.524 µM |  |  |  |  |
| Nc1nccn2cc(-c3ccco3)nc12 | 21% | 12% | 1% | 5% |  |  |  |  |  |
| O=C(Nc1nc(-c2ccccc2)cn2cc(-c3ccccc3)nc12)c1ccco1 | 10% | 1% | 2% |  | 0.067 µM |  |  |  |  |
| Cc1ccc(C(=O)Nc2nc(-c3ccccc3)cn3cc(-c4ccccc4)nc23)cc1 | 1% | 1% | 3% |  | 0.223 µM |  |  |  |  |
| O=C(Nc1nc(-c2ccccc2)cn2cc(-c3ccccc3)nc12)c1ccc(Cl)cc1 | 1% | 1% | 1% |  | 0.156 µM |  |  |  |  |
| COc1ccc(-c2cn3cc(Br)nc(N)c3n2)cc1 | 29% | 11% | 27% | 24% |  |  |  |  |  |
| COc1ccc(C(=O)Nc2nc(-c3ccccc3)cn3cc(-c4ccccc4)nc23)cc1 | 6% | 8% | 1% |  | 0.025 µM | 0.073 µM | 1% |  |  |
| O=C(Nc1nccn2cc(-c3ccccc3)nc12)c1ccccc1 | 18% | 1% | 2% |  | 0.052 µM | 0.163 µM | 2% |  |  |
| COc1ccc(-c2cn3ccnc(NC(=O)c4ccccc4)c3n2)cc1 | 1% | 1% | 1% |  | 0.121 µM |  |  |  |  |
| Nc1nc(-c2ccc(Cl)cc2)cn2cc(-c3ccccc3)nc12 | 3% | 1% | 2% | 1% |  |  |  |  |  |
| O=C(Nc1nccn2cc(-c3ccccc3)nc12)c1ccco1 | 25% | 34% | 19% | 40% |  |  |  |  |  |
| O=C(Nc1nccn2cc(-c3ccccc3)nc12)c1cccnc1 | 24% | 13% | 22% | 42% |  |  |  |  |  |
| Nc1nc(Br)cn2cc(-c3ccccc3)nc12 |  | 18% | 40% | 14% |  |  |  | 0.42 µM |  |
| COc1cccc(-c2cn3cc(-c4ccccc4)nc3c(N)n2)c1 | 37% | 24% | 30% | 21% |  |  |  |  |  |
| O=C(Nc1nc(-c2ccccc2)cn2cc(-c3ccccc3)nc12)c1ccc(F)cc1 | 1% | 1% | 2% |  | 0.038 µM |  |  |  |  |
| Nc1nc(-c2cccc(NC(=O)Cc3ccccc3)c2)cn2cc(-c3ccccc3)nc12 | 37% | 33% | 7% | 8% |  |  |  |  |  |
